The source of these data is ChEMBL document CHEMBL4393713, “Synthesis and biological evaluation of novel xanthine derivatives as potential apoptotic antitumor agents” (Eur J Med Chem, 2019).

The structures appear in SMILES notation.

Data set [1] is described as follows: Cytotoxicity against human MCF10A cells assessed as cell viability at 50 uM measured after 4 days by MTT assay relative to control. The settings on record: read-out: Activity. Type of data set: cell-based, MCF-10A.
The next data set concerns MCF7. Briefly: Antiproliferative activity against human MCF7 cells assessed as inhibition of cell proliferation measured after 48 hrs by MTT assay. Format: functional, cell-based. The settings on record: MCF7, 48 h. The procedure, abridged:
(§1)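 Cells tested by MTT: pancreatic Panc-1, breast MCF-7, colon HT-29 and A-549. Doxorubicin run alongside as the reference compound.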

For data set [2], the system named is PANC-1. Briefly: Antiproliferative activity against human PANC1 cells assessed as inhibition of cell proliferation measured after 48 hrs by MTT assay. Type of data set: functional, cell-based. The settings on record: PANC-1, 48 h. An outline of the steps: as §1
Another data set has as its system HT-29. Nature of the data set: Antiproliferative activity against human HT-29 cells assessed as inhibition of cell proliferation measured after 48 hrs by MTT assay. Type of data set: functional, cell-based. Particulars: HT-29, 48 h. The procedure, abridged: as §1
Another data set concerns A549. Briefly: Antiproliferative activity against human A549 cells assessed as inhibition of cell proliferation measured after 48 hrs by MTT assay. The settings on record: A549, 48 h. Format: functional, cell-based. An outline of the steps:
as §1

Data set [3] addresses Epidermal growth factor receptor (Homo sapiens, UniProt P00533). Nature of the data set: Inhibition of human EGFR measured after 3 hrs by ELISA.
Data set [4] relates to PANC-1. Nature of the data set: Induction of apoptosis in human PANC1 cells assessed as increase in caspase 3 level measured after 24 to 48 hrs relative to control. Type of data set: functional. The procedure, abridged: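 Active caspase-3 protein in treated Panc-1 cells quantified as pg/mL. Reported as fold increase over untreated control cells, with doxorubicin as the reference drug.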

The test system of data set [5] is PANC-1. Briefly: Induction of apoptosis in human PANC1 cells assessed as increase in caspase 8 level measured after 24 to 48 hrs relative to control. Type of data set: functional. The procedure, abridged:
(§2)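 Caspase-8, caspase-9 and cytochrome c levels in treated Panc-1 cells expressed as fold change relative to untreated control cells.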

The subject of data set [6] is PANC-1. Briefly: Induction of apoptosis in human PANC1 cells assessed as increase in cytochrome C level using TMB substrate measured after 24 hrs relative to control. Type of data set: functional. An outline of the steps: as §2
The subject of data set [7] is PANC-1. Nature of the data set: Induction of apoptosis in human PANC1 cells assessed as increase in caspase 9 level measured after 24 to 48 hrs relative to control. Type of data set: functional. An outline of the steps: as §2
The subject of data set [8] is PANC-1. Briefly: Induction of apoptosis in human PANC1 cells assessed as increase in BAX level by Sybr-green dye based RT-PCR analysis relative to control. Format: functional.
Data set [9] deals with PANC-1. Briefly: Induction of apoptosis in human PANC1 cells assessed as downregulation of Bcl-2 expression level by Sybr-green dye based RT-PCR analysis relative to control. Type of data set: functional.
Data set [10] relates to PANC-1. Nature of the data set: Cell cycle arrest in human PANC1 cells assessed as accumulation at G0/G1 phase measured after 24 hrs by annexin v propidium iodide staining based flow cytometric analysis (reference value: 53.64%). Type of data set: functional.
Data set [11] has as its system PANC-1. Briefly: Cell cycle arrest in human PANC1 cells assessed as accumulation at G2/M phase measured after 24 hrs by annexin v propidium iodide staining based flow cytometric analysis (reference value: 9.95 %). Type of data set: functional.
Data set [12] has as its system PANC-1. Briefly: Cell cycle arrest in human PANC1 cells assessed as accumulation at pre G1 phase measured after 24 hrs by annexin v propidium iodide staining based flow cytometric analysis (reference value: 1.79%). Type of data set: functional.
The subject of data set [13] is PANC-1. Briefly: Induction of apoptosis in human PANC1 cells assessed as proportion of early apoptotic cells measured after 24 hrs by annexin v propidium iodide staining based flow cytometric analysis. Format: functional.
Data set [14] relates to PANC-1. Briefly: Induction of apoptosis in human PANC1 cells assessed as proportion of late apoptotic cells measured after 24 hrs by annexin v propidium iodide staining based flow cytometric analysis. Type of data set: functional.
Data set [15] has as its system PANC-1. Briefly: Induction of apoptosis in human PANC1 cells assessed as proportion of necrotic cells measured after 24 hrs by annexin v propidium iodide staining based flow cytometric analysis. Type of data set: functional.

Sequence of Epidermal growth factor receptor (P00533 whole entry): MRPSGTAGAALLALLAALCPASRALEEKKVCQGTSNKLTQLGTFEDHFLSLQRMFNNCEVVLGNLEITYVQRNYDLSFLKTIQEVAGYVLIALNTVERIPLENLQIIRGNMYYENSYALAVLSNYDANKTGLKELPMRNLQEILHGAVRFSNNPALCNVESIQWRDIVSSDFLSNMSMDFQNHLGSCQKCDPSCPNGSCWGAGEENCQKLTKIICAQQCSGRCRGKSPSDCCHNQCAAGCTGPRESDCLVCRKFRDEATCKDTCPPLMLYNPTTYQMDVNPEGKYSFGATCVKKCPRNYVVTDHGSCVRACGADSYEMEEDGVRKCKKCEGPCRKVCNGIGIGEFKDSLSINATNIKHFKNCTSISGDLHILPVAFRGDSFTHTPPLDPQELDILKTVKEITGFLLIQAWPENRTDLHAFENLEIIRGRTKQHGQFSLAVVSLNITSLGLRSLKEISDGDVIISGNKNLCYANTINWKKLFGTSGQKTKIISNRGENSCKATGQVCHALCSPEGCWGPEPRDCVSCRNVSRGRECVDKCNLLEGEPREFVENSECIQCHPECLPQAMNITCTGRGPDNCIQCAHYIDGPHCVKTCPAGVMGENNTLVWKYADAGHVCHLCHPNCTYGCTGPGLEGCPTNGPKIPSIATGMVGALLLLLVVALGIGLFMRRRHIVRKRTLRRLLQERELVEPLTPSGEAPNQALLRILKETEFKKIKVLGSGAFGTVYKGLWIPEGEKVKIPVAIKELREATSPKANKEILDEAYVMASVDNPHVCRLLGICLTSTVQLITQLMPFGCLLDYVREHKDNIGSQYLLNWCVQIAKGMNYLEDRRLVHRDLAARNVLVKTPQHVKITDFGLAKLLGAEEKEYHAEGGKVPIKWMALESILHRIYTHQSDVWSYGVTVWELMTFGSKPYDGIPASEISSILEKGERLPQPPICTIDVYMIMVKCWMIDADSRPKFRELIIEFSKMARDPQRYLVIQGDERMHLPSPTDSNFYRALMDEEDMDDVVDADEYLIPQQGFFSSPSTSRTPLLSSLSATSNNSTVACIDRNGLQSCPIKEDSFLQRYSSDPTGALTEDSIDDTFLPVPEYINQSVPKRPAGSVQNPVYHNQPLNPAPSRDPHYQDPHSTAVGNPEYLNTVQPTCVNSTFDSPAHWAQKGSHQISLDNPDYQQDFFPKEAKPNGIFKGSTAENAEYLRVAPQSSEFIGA

As for `Cn1c(=O)c2[nH]c(SC/C(=N/O)c3ccc(Br)cc3)nc2n(C)c1=O`, the viability at 96 h, 50 µM in [1] is above 90%. Further, the IC50 with MCF7 was 1.3 µM; in the data set with PANC-1 [2], 1.7 µM; in the data set on HT-29 it was 1.7 µM; in the data set with A549, 1.8 µM; in [3] it was 0.45 µM. Also, the “fold change (FC)” value in the data set with PANC-1 [4] was determined as 5.91.
Regarding `COc1ccc(/C(CSc2nc3c([nH]2)c(=O)n(C)c(=O)n3C)=N\O)cc1`, the viability at 96 h, 50 µM in data set [1] was above 90%. Moreover, the IC50 is 0.8 µM in the data set with MCF7, 0.91 µM in the data set on PANC-1 [2], 1.7 µM in the data set with HT-29 and 1.5 µM in the data set on A549.
Take `COc1ccc(/C(CSc2nc3[nH]c(=O)n(C)c(=O)c3[nH]2)=N\O)cc1`: the viability at 96 h, 50 µM in data set [1] was above 90%. For the same compound, the IC50 with MCF7 was 1.8 µM; in the data set with PANC-1 [2], 1.91 µM; in the data set on HT-29, 1.7 µM; in the data set on A549, 1.5 µM; in data set [3], 0.71 µM. In addition, the “fold change (FC)” value with PANC-1 [4] is 7.65; with PANC-1 [5], 2.58; in the data set with PANC-1 [6] it was 11.43; with PANC-1 [7] it was 14.49; in the data set with PANC-1 [8] it was 8.9; with PANC-1 [9], 0.3378.
For `C/C(=N/O)c1ccc(NC(=O)CSc2nc3[nH]c(=O)n(C)c(=O)c3[nH]2)cc1`, in [1], the viability at 96 h, 50 µM was above 90%. In addition, the IC50 in the data set on MCF7 was determined as 9.1 µM; in the data set with PANC-1 [2], 7.7 µM; in the data set on HT-29, 6.2 µM; with A549, 7.3 µM.
Taken in the same sequence, the figures for `C/C(=N/O)c1ccc(NC(=O)CSc2nc3c([nH]2)c(=O)n(C)c(=O)n3C)cc1` were above 90%, 5.3 µM, 4.6 µM, 3.1 µM and 6.6 µM.
Consider `Cn1c(=O)c2[nH]c(SCC(=O)c3ccccc3)nc2n(C)c1=O`, for which the viability at 96 h, 50 µM in data set [1] was above 90%. For the same compound, the IC50 with MCF7 came out at 5.1 µM; in the data set with PANC-1 [2], 4.9 µM; with HT-29, 5.9 µM; with A549, 6.7 µM.
Take `Cn1c(=O)[nH]c2nc(SC/C(=N/O)c3ccccc3)[nH]c2c1=O`: in data set [1], the viability at 96 h, 50 µM was above 90%. For the same compound, the IC50 in the data set on MCF7 was 4.3 µM; in the data set with PANC-1 [2], 3.6 µM; in the data set with HT-29 it was 2.1 µM; in the data set with A549, 5.6 µM.
Taken in the same sequence, the figures for `Cn1c(=O)[nH]c2nc(SCC(=O)c3ccccc3)[nH]c2c1=O` were above 90%, 11.6 µM, 9.4 µM, 11.1 µM and 11.9 µM.
Take `Cn1c(=O)c2[nH]c(SCC(=O)c3ccc(Cl)cc3)nc2n(C)c1=O`: in data set [1], the viability at 96 h, 50 µM is above 90%. Moreover, the IC50 in the data set on MCF7 came to 8.4 µM; in the data set on PANC-1 [2], 7.2 µM; with HT-29 it was 9.9 µM; with A549, 8.4 µM.
Turning to `COc1ccc(C(=O)CSc2nc3c([nH]2)c(=O)n(C)c(=O)n3C)cc1`, the viability at 96 h, 50 µM in [1] is above 90%. The concentration for half-maximal inhibition (IC50) with MCF7 was found to be 7.6 µM; with PANC-1 [2] it was 6.4 µM; in the data set on HT-29, 8.1 µM; with A549, 7.9 µM.
As to `COc1ccc(C(=O)CSc2nc3[nH]c(=O)n(C)c(=O)c3[nH]2)cc1`, the viability at 96 h, 50 µM in [1] is above 90%. For the same compound, the IC50 in the data set on MCF7 worked out at 5.9 µM; in the data set on PANC-1 [2], 5.5 µM; with HT-29 it was 6.7 µM; in the data set with A549, 6.1 µM.
As to `Cn1c(=O)c2[nH]c(SC/C(=N/O)c3ccc(Cl)cc3)nc2n(C)c1=O`, in [1], the viability at 96 h, 50 µM is above 90%. The IC50 is 1 µM with MCF7; 1.3 µM with PANC-1 [2]; 1.2 µM with HT-29; 1.5 µM in the data set with A549; 0.4 µM in data set [3]. Also, the “fold change (FC)” value in the data set with PANC-1 [4] was determined as 4.11.
In the case of `Cn1c(=O)[nH]c2nc(SC/C(=N/O)c3ccc(Cl)cc3)[nH]c2c1=O`, the viability at 96 h, 50 µM in data set [1] is above 90%. Further, the IC50 with MCF7 was 1.4 µM; in the data set on PANC-1 [2], 1.7 µM; with HT-29 it was 1.8 µM; in the data set with A549, 1.89 µM; in data set [3], 0.82 µM. Also, the Activity in the data set with PANC-1 [10] came out at 35.08%; with PANC-1 [11], 34.36%; in the data set on PANC-1 [12] it was 17.34%; in the data set with PANC-1 [13], 6.11%; in the data set on PANC-1 [14] it was 8.86%; with PANC-1 [15], 2.37%. The “fold change (FC)” value was 8.06 in the data set with PANC-1 [4]; 3.47 in the data set with PANC-1 [5]; 10.2 in the data set on PANC-1 [6]; 15.68 with PANC-1 [7]; 12.7 with PANC-1 [8]; 0.239 in the data set with PANC-1 [9].
For `Cn1c(=O)[nH]c2nc(SCC(=O)c3ccc(Cl)cc3)[nH]c2c1=O`, the viability at 96 h, 50 µM in data set [1] is above 90%. Also, the IC50 in the data set on MCF7 was determined as 6.3 µM; with PANC-1 [2] it was 6.1 µM; in the data set with HT-29, 7.2 µM; in the data set with A549, 8.1 µM.
Taken in the same sequence, the figures for `CC(=O)c1ccc(NC(=O)CSc2nc3c([nH]2)c(=O)n(C)c(=O)n3C)cc1` were above 90%, 6.1 µM, 5.1 µM, 6.4 µM and 6.9 µM.
For the compound `Cn1c(=O)c2[nH]c(SCC(=O)c3ccc(Br)cc3)nc2n(C)c1=O`, in data set [1], the viability at 96 h, 50 µM is above 90%. Besides, the IC50 in the data set on MCF7 was 7.6 µM; in the data set with PANC-1 [2], 7.4 µM; in the data set on HT-29, 6.5 µM; with A549 it was 7.9 µM.
In the same order, the values of `CC(=O)c1ccc(NC(=O)CSc2nc3[nH]c(=O)n(C)c(=O)c3[nH]2)cc1` are above 90%, 6.1 µM, 5.9 µM, 6.9 µM and 7.7 µM.
In the case of `Cn1c(=O)c2[nH]c(SC/C(=N/O)c3ccccc3)nc2n(C)c1=O`, the viability at 96 h, 50 µM in data set [1] is above 90%. Further, the IC50 stood at 5.9 µM with MCF7, 5.5 µM in the data set with PANC-1 [2], 6.7 µM in the data set on HT-29 and 6.1 µM with A549.
In the case of `Cn1c(=O)[nH]c2nc(SCC(=O)c3ccc(Br)cc3)[nH]c2c1=O`, the viability at 96 h, 50 µM in data set [1] is above 90%. Moreover, the IC50 in the data set on MCF7 is 11.2 µM; in the data set on PANC-1 [2] it was 9.7 µM; with HT-29 it was 11.5 µM; in the data set with A549, 11.9 µM.
For the compound `Cn1c(=O)[nH]c2nc(SC/C(=N/O)c3ccc(Br)cc3)[nH]c2c1=O`, the viability at 96 h, 50 µM in [1] is above 90%. The IC50 in the data set with MCF7 came out at 1.7 µM; in the data set with PANC-1 [2], 2.1 µM; with HT-29, 2 µM; with A549, 2.1 µM; in data set [3] it was 2.88 µM. The “fold change (FC)” value in the data set with PANC-1 [4] came to 4.99.
With `COc1cccc2c1C(=O)c1c(O)c3c(c(O)c1C2=O)C[C@@](O)(C(=O)CO)C[C@@H]3O[C@H]1C[C@H](N)[C@H](O)[C@H](C)O1` [DOXORUBICIN], the figures for the IC50 in the data set on PANC-1 [2], with HT-29 and in the data set with A549 were 1.41 µM, 1.01 µM and 1.21 µM, respectively. In the data set on PANC-1 [12], the Activity is 22.17%.
